# Assay results as given in paper PMC4085996 (ChemMedChem, 2014).
# Where “and” joins values, the source holds several entries; their conditions need not be identical. Equal entries are not always repeated. Where two headings read alike, the source gives them in different places.
# Assays:
# [1] = test system: HIV-1 RT multidrug-resistant (RTMDR) viral strain; conditions: read-out: EC50 RTMDR (prior studies); same assays for leads and drugs; cited from earlier work
# [2] = test system: HIV-1 NL4-3 (wild-type) virus; assay: microbe, parasite or virus in culture; type: cell-based
# [3] = test system: HIV-1 IIIB (wt); assay: HIV-1 infection assay using MT-2 cells; type: cell-based
# Outline: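 MT-2 cells (10^4/well) infected overnight with 100 TCID50 HIV-1 IIIB in RPMI 1640 plus 10% FBS, with or without graded concentrations of test compound. Medium then replaced with compound-free medium. On day 4 post-infection, supernatants mixed with equal volume 5% Triton X-100 and p24 antigen quantified by ELISA. EC50 calculated from percent inhibition of p24 production.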
# [4] = CytoTox-Glo cytotoxicity assay; type: cell-based; conditions: human, TZM-bl cells
# Outline: (§1)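 Run alongside the antiviral assays. TZM-bl cells were cultured for one day with graded concentrations of test compound. Percent viable cells was determined with the CytoTox-Glo kit according to the manufacturer's protocol.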
# [5] = Microsomal stability assay; type: in vitro ADME; conditions: 1 μM compound, 0.1 mg/mL human liver microsomes, 37 °C
# [6] = test system: HIV-1 RTMDR (RT L74V, M41L, V106A, T215Y); type: cell-based; conditions: TZM-bl cells; for Resistance fold change RTMDR: versus NL4-3(wt); for EC50: read-out: EC50 RTMDR
# [7] = test system: HIV-1 NL4-3 K101E mutant; type: cell-based; conditions: TZM-bl cells; for Resistance fold change K101E: versus NL4-3(wt); for EC50: read-out: EC50 K101E
# [8] = test system: HIV-1 NL4-3 E138K mutant; type: cell-based; conditions: TZM-bl cells; for Resistance fold change E138K: versus NL4-3(wt); for EC50: read-out: EC50 E138K
# [9] = test system: TZM-bl cells; assay: CytoTox-Glo cytotoxicity assay; type: cell-based; conditions: one day, average of two independent tests
# Outline: as §1
# [10] = Aqueous solubility measurement; type: physicochemical; conditions: triplicate; for Aqueous solubility pH 2.0: pH 2.0, HPLC method; for Aqueous solubility pH 7.4: pH 7.4, HPLC method
# [11] = Log P measurement; type: physicochemical; conditions: measured at pH7.4 by HPLC method, triplicate
# [12] = test system: HIV-1 A17 (K103N and Y181C); type: cell-based; conditions: MT-2 cells; for Resistance fold change A17: versus IIIB (wt); for EC50: read-out: EC50 A17
# [13] = test system: HIV-1 wild-type and resistant viral strains with RTMDR, K101E or E138K mutation; assay: Text summary: antiviral potency over wild-type and resistant strains; type: cell-based
# [14] = read-out: EC50 (NL4-3 infection of TZM-bl cells), mean ± SD, at least three independent experiments
# [15] = read-out: EC50 NL4-3(wt), TZM-bl cells, Table 2
# [16] = read-out: EC50 IIIB (wt), MT-2 cells
molecule,measurement,setting,value
"Cc1cc(C#N)cc(C)c1Oc1nc(Nc2ccc(C#N)cc2)nc(N)c1Br [1a, etravirine]",EC50,[1],1 nM
"Cc1cc(/C=C/C#N)cc(C)c1Nc1ccnc(Nc2ccc(C#N)cc2)n1 [1b, rilpivirine, reference compound]",EC50,"[2]; Human immunodeficiency virus 1, NL43, TZM-bl, read-out: EC50 NL4-3(wt)",0.44 nM
same,EC50,"[3]; Human immunodeficiency virus 1, IIIB, MT2, read-out: EC50 IIIB (wt)",0.49 nM
same,CC50 at 1 day,[4],19400 nM
same,HLM t1/2,[5],39.52 min
same,EC50,[1],0.49 nM
"N#Cc1ccc(Nc2nc(Oc3c(F)cccc3F)ccc2N)cc1 [6a, N^2-(4′-Cyanophenyl)amino-6-(2”,6”-difluoro)phenoxypyridin-3-amine]",EC50,[2]; [14],6.78 ± 1.18 nM
same,EC50,[2]; [15],6.78 nM
same,Resistance fold change RTMDR,[6],0.52
same,EC50,[6],3.55 nM
same,Resistance fold change K101E,[7],7.82
same,EC50,[7],53 nM
same,Resistance fold change E138K,[8],4.3
same,EC50,[8],> 29 nM
same,CC50,[9],19200 nM
same,HLM t1/2,[5],44.01 min
same,Aqueous solubility pH 2.0,[10],8.42 μg/mL
same,Aqueous solubility pH 7.4,[10],1.58 μg/mL
same,log P,[11],>5
N#Cc1ccc(Nc2nc(Oc3c(F)cc(Br)cc3F)ccc2N)cc1 [6b],EC50,[2]; [14],7.43 ± 1.1 nM
same,CC50,[9],> 9590 nM
"N#Cc1ccc(Nc2nc(Oc3c(F)cc(CO)cc3F)ccc2N)cc1 [6c, N^2-(4′-Cyanophenyl)amino-6-(2”,6”-difluoro-4”-hydroxymethyl)phenoxypyridine-3-amine]",EC50,[2]; [14],57.1 ± 9.2 nM
same,CC50,[9],> 27200 nM
"CC(=O)OCc1cc(F)c(Oc2ccc(N)c(Nc3ccc(C#N)cc3)n2)c(F)c1 [6d, N^2-(4′-Cyanophenyl)amino-6-(2”,6”-difluoro-4”-acetoxymethyl)phenoxypyridin-3-amine]",EC50,[2]; [14],290 ± 46 nM
"N#Cc1ccc(Nc2nc(Oc3c(F)cc(C=NO)cc3F)ccc2N)cc1 [6e, N^2-(4′-Cyanophenyl)amino-6-(2”,6”-difluoro-4”-(hydroxyimino)methyl)phenoxy pyridin-3-amine]",EC50,[2]; [14],261 ± 55.1 nM
same,CC50,[9],> 26200 nM
"N#Cc1ccc(Nc2nc(Oc3c(F)cc(C#N)cc3F)ccc2N)cc1 [6f, N^2-(4′-Cyanophenyl)amino-6-(2”,6”-difluoro-4”-cyano)phenoxypyridin-3-amine]",EC50,[2]; [14],5.16 ± 1.57 nM
same,CC50,[9],> 9390 nM
"N#C/C=C/c1cc(F)c(Oc2ccc(N)c(Nc3ccc(C#N)cc3)n2)c(F)c1 [6g, (E)-N^2-(4′-Cyanophenyl)amino-6-(4”-cyanovinyl-2”,6”-difluoro)phenoxypyridin-3-amine]",EC50,[2]; [14],0.75 ± 0.18 nM
same,EC50,[2]; [15],0.75 nM
same,Resistance fold change RTMDR,[6],46.3
same,EC50,[6],34.7 nM
same,Resistance fold change K101E,[7],9.6
same,EC50,[7],7.2 nM
same,Resistance fold change E138K,[8],10.3
same,EC50,[8],7.71 nM
same,EC50,[3]; [16],1.11 nM
same,Resistance fold change A17,[12],> 450
same,EC50,[12],> 500 nM
same,CC50,[9],11000 nM
same,HLM t1/2,[5],76.46 min
same,Aqueous solubility pH 2.0,[10],1.27 μg/mL
same,Aqueous solubility pH 7.4,[10],0.72 μg/mL
same,log P,[11],3.48
"N#C/C(=C\c1cc(F)c(Oc2ccc(N)c(Nc3ccc(C#N)cc3)n2)c(F)c1)C(N)=O [6h, (E)-6-[4”-(3-Amino-2-cyano-3-oxoprop-1-enyl)-2”,6”-difluoro]phenoxy-N^2-(4′-cyanophenyl)pyridin-2,3-diamine]",EC50,[2]; [14],370 ± 59 nM
same,CC50,[9],15800 nM
"CC(=O)CCc1cc(F)c(Oc2ccc(N)c(Nc3ccc(C#N)cc3)n2)c(F)c1 [6i, N^2-(4′-Cyanophenyl)amino-6-(2”,6”-difluoro-4”-(3-oxobutyl)phenoxy)pyridin-3-amine]",EC50,[2]; [14],4.66 ± 0.95 nM
same,CC50,[9],> 9800 nM
"CCCOC(=O)c1cc(F)c(Oc2ccc(N)c(Nc3ccc(C#N)cc3)n2)c(F)c1 [6j, N^2-(4′-Cyanophenyl)amino-6-(2”,6”-difluoro-4”-propylcarbmethoxy)phenoxypyr idin-3-amine]",EC50,[2]; [14],99 ± 19 nM
same,CC50,[9],15300 nM
"N#Cc1ccc(Nc2nc(Oc3c(F)cc(/C=C/C(N)=O)cc3F)ccc2N)cc1 [6k, (E)-N^2-(4′-Cyanophenyl)amino-6-(2”,6”-difluoro-4”-(2-carbamoyl)vinyl)phenoxy pyridin-3-amine]",EC50,[2]; [14],614 ± 118 nM
same,CC50,[9],> 24600 nM
"N#CCCc1cc(F)c(Oc2ccc(N)c(Nc3ccc(C#N)cc3)n2)c(F)c1 [6l, 6-(4”-(2-Cyanoethyl)-2”,6”-difluoro)phenoxy-N^2-(4′-cyanophenyl)aminopyridin-3-amine]",EC50,[2]; [14],2.81 ± 0.59 nM
same,CC50,[9],> 10200 nM
"N#Cc1ccc(Nc2nc(Oc3c(F)cc(CCCO)cc3F)ccc2N)cc1 [6n, N^2-(4′-Cyanophenyl)amino-6-(2”,6”-difluoro-4”-(3-hydroxypropyl)phenoxy) pyridin-3-amine]",EC50,[2]; [14],48 ± 9.8 nM
same,CC50,[9],> 25200 nM
"N#Cc1ccc(Nc2nc(Oc3c(Br)cc(C#N)cc3Br)ccc2N)cc1 [8a, 6-(4”-Cyano-2”,6”-dibromo)phenoxy-N^2-(4′-cyanophenyl)pyridin-2,3-diamine]",EC50,[2]; [14],0.99 nM and 0.93 nM
same,EC50,[2]; [15],0.93 nM
same,Resistance fold change RTMDR,[6],2.6
same,EC50,[6],2.47 nM
same,Resistance fold change K101E,[7],3.3
same,EC50,[7],3.09 nM
same,Resistance fold change E138K,[8],5.8
same,EC50,[8],5.44 nM
same,EC50,[3]; [16],12.4 nM
same,Resistance fold change A17,[12],30.8
same,EC50,[12],384 nM
same,CC50,[9],13200 nM
same,HLM t1/2,[5],41.66 min
same,Aqueous solubility pH 2.0,[10],0.79 μg/mL
same,Aqueous solubility pH 7.4,[10],0.72 μg/mL
same,log P,[11],3.30
"N#C/C=C/c1cc(Br)c(Oc2ccc(N)c(Nc3ccc(C#N)cc3)n2)c(Br)c1 [8b, (E)-N^2-(4′-Cyanophenyl)amino-6-(4”-cyanovinyl-2”,6”-dibromo)phenoxypyridin-3-diamine]",EC50,[2]; [14],0.33 ± 0.09 nM
same,EC50,[2]; [15],0.33 nM
same,Resistance fold change RTMDR,[6],2.2
same,EC50,[6],0.74 nM
same,Resistance fold change K101E,[7],23.1
same,EC50,[7],7.63 nM
same,Resistance fold change E138K,[8],12.4
same,EC50,[8],4.11 nM
same,EC50,[3]; [16],3.04 nM
same,Resistance fold change A17,[12],65.7
same,EC50,[12],200 nM
same,CC50,[9],8220 nM
same,HLM t1/2,[5],21.87 min
same,Aqueous solubility pH 2.0,[10],0.63 μg/mL
same,Aqueous solubility pH 7.4,[10],0.62 μg/mL
same,log P,[11],3.55
"COc1cc(/C=C/C#N)cc(Br)c1Oc1ccc(N)c(Nc2ccc(C#N)cc2)n1 [8c, (E)-6-(2”-Bromo-4”-cyanovinyl-6”-methoxy)phenoxy-N^2-(4′-cyanophenyl) pyridin-2,3-diamine]",EC50,[2]; [14],3.25 ± 0.89 nM
same,EC50,[2]; [15],3.25 nM
same,Resistance fold change RTMDR,[6],1.1
same,EC50,[6],3.46 nM
same,Resistance fold change K101E,[7],1.2
same,EC50,[7],3.9 nM
same,Resistance fold change E138K,[8],2.1
same,EC50,[8],6.93 nM
same,EC50,[3]; [16],4.53 nM
same,Resistance fold change A17,[12],18.6
same,EC50,[12],84.4 nM
same,CC50,[9],21000 nM
same,HLM t1/2,[5],54.7 min and 54.71 min
same,Aqueous solubility pH 2.0,[10],0.82 μg/mL
same,Aqueous solubility pH 7.4,[10],0.50 μg/mL
same,log P,[11],3.31
same,"resistance fold change (RFC), range over resistant strains",[13],1.1–2.1
"N#C/C=C/c1cc(Cl)c(Oc2ccc(N)c(Nc3ccc(C#N)cc3)n2)c(Cl)c1 [8d, (E)-N^2-(4′-Cyanophenyl)amino-6-(4”-cyanovinyl-2”,6”-dichloro)phenoxypyridin-3-amine]",EC50,[2]; [14],8.14 ± 2.49 nM
same,CC50,[9],10700 nM
same,HLM t1/2,[5],39.61 min
same,Aqueous solubility pH 2.0,[10],0.81 μg/mL
same,Aqueous solubility pH 7.4,[10],0.70 μg/mL
same,log P,[11],>5
"COc1cc(/C=C/C#N)ccc1Oc1ccc(N)c(Nc2ccc(C#N)cc2)n1 [8e, (E)-N^2-(4′-Cyanophenyl)amino-6-(2”-methoxy-4”-cyanovinyl)phenoxypyridin-3-amine]",EC50,[2]; [14],16.7 ± 4.33 nM
same,CC50,[9],> 20600 nM
"N^2-(4′-Cyanophenyl)amino-6-(4”-(2-cyano)propylcarbamoyl-2”,6”-difluoro)phen oxypyridin-3-amine [6m]",EC50,[2]; [14],350 ± 52 nM
same,CC50,[9],15100 nM
